The test system of one assay is MDA-MB-231 cells. As to the kind of experiment: MTT assay, MDA-MB-231. Type of assay: cell-based. The note with it: Homo sapiens, MDA-MB-231, 48 h, read-out: MTT IC50. Summed up:
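TNBC cells maintained in DMEM with 10% FBS at 37 °C, 5% CO2. About 10 000 cells/well seeded and exposed to test compound at 0.5–80 μM for 48 h, with 0.1% DMSO medium as control. MTT (1 mg mL−1) added for 4 h at 37 °C. Formazan dissolved in DMSO for 30 min at room temperature. Absorbance read at 540 nm.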
(Formazan colour is commonly taken as a measure of viable cells.)

For assay [1], the target named is T1, rat α2,3-O-sialyltransferase ST3GAL1 (Rattus norvegicus, UniProt Q6H8N0).
T1 sequence (Q6H8N0 1-340): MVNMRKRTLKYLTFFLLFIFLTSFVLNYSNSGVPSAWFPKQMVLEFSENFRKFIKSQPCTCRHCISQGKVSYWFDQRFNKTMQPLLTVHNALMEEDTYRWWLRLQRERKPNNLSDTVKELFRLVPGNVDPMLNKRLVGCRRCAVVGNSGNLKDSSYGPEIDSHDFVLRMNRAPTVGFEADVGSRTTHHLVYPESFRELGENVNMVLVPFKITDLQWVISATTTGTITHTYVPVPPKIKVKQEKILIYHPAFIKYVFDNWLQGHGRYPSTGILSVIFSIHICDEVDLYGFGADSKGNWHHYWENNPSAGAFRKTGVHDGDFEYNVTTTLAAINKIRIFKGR
The conditions noted are these: cited from earlier work.

Usually IC50 stands for the midpoint of a concentration-inhibition curve. Regarding `c1ccc2c(Cc3c[nH]c4ccccc34)c[nH]c2c1` [3,3′-DIM, 3,3′-diindolylmethane], the IC50 in the assay with MDA-MB-231 cells fell in the range of 40 to 80 µM. With `C[C@H](CCC(=O)O)[C@H]1CC[C@H]2[C@@H]3CC[C@@H]4C[C@H](O)CC[C@]4(C)[C@H]3CC[C@]12C` [LCA, Lithocholic acid], the “ST3GAL1 % Inhibition at 500 μM” value in assay [1] is on record as 53%.

(Values after publication PMC12394899 (RSC Medicinal Chemistry, 2025).)
